Active and inactive are the calls of the source. The calls are words filed in the database; no cut-off is given here.
How the values were obtained:
MCF7 [1] = assay: Antiproliferative activity against human MCF7 cells assessed as reduction in cell viability after 48 hrs by MTT assay; type: functional, cell-based
Outline: (§1)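 Cells seeded at 4 × 10³/well for 24 h runs and for PC-3, or 2 × 10³/well for MCF-7 and HeLa 48 h runs, and attached overnight. Medium replaced with compound-containing medium for 24 or 48 h. MTT (4 mg mL⁻¹) added for the final 3 h, formazan dissolved in DMSO, absorbance read at 570 nm (reference 660 nm). IC₅₀ calculated from at least three independent experiments in duplicate, mean ± SE.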

MCF7 [2] = assay: Antiproliferative activity against human MCF7 cells assessed as reduction in cell viability after 24 hrs by MTT assay; type: functional, cell-based; details: for IC50: MCF7, 24 h; outline: as §1
MCF7 [3] = assay: Induction of cell cycle arrest in human MCF7 cells assessed as accumulation of cells at G0/G1 phase at 2.9 uM after 24 hrs by Propidium iodide staining based flow cytometric analysis (reference value: 47.8 +/- 0.42%); type: functional
MCF7 [4] = assay: Induction of cell cycle arrest in human MCF7 cells assessed as accumulation of cells at S phase at 8.7 uM after 24 hrs by Propidium iodide staining based flow cytometric analysis (reference value: 23.75 +/- 1.87%); type: functional
HeLa [5] = assay: Antiproliferative activity against human HeLa cells assessed as reduction in cell viability after 48 hrs by MTT assay; type: functional, cell-based; outline: as §1
MCF7 [6] = assay: Induction of cell cycle arrest in human MCF7 cells assessed as accumulation of cells at G2/M phase at 8.7 uM after 24 hrs by Propidium iodide staining based flow cytometric analysis (reference value: 27 +/- 2.97%); type: functional
MCF7 [7] = assay: Induction of cell cycle arrest in human MCF7 cells assessed as accumulation of cells at G0/G1 phase at 8.7 uM after 24 hrs by Propidium iodide staining based flow cytometric analysis (reference value: 47.8 +/- 0.42%); type: functional
MCF7 [8] = assay: Induction of cell cycle arrest in human MCF7 cells assessed as accumulation of cells at G2/M phase at 2.9 uM after 24 hrs by Propidium iodide staining based flow cytometric analysis (reference value: 27 +/- 2.97%); type: functional
MCF7 [9] = assay: Induction of cell cycle arrest in human MCF7 cells assessed as accumulation of cells at S phase at 2.9 uM after 24 hrs by Propidium iodide staining based flow cytometric analysis (reference value: 23.75 +/- 1.87%); type: functional
PC-3 [10] = assay: Antiproliferative activity against human PC3 cells assessed as reduction in cell viability after 48 hrs by MTT assay; type: functional, cell-based; details: PC-3, 48 h; outline: as §1
HeLa [11] = assay: Cell cycle arrest in human HeLa cells assessed as reduction in cell population at S phase at 2.4 to 7.2 uM after 24 hrs by propidium iodide staining based flow cytometric analysis; type: functional
HeLa [12] = assay: Antiproliferative activity against human HeLa cells assessed as reduction in cell viability after 24 hrs by MTT assay; type: functional, cell-based; outline: as §1
[13] = Cytotoxicity against human HDFa cells assessed as reduction in cell viability after 24 hrs by MTT assay; type: cell-based; outline: as §1
HeLa [14] = assay: Induction of cell cycle arrest in human HeLa cells assessed as accumulation of cells at G0/G1 phase 2.4 to 7.2 uM after 24 hrs by propidium iodide staining based flow cytometric analysis (reference value: 44%); type: functional
HeLa [15] = assay: Cell cycle arrest in human HeLa cells assessed as reduction in cell population at G2/M phase at 2.4 to 7.2 uM after 24 hrs by propidium iodide staining based flow cytometric analysis; type: functional
HeLa [16] = assay: Cytostatic activity against human HeLa cells measured after 24 hrs by MTT assay; type: functional, cell-based; outline: as §1
MCF7 [17] = assay: Cytostatic activity against human MCF7 cells measured after 24 hrs by MTT assay; type: functional, cell-based; outline: as §1
[18] = Cytotoxicity against human HDFa cells assessed as reduction in cell viability after 48 hrs by MTT assay; type: cell-based; outline: as §1
PC-3 [19] = assay: Antiproliferative activity against human PC3 cells assessed as reduction in cell viability after 24 hrs by MTT assay; type: functional, cell-based; details: PC-3, 24 h; outline: as §1
PC-3 [20] = assay: Cytostatic activity against human PC3 cells measured after 24 hrs by MTT assay; type: functional, cell-based; outline: as §1
HeLa [21] = assay: Cell cycle arrest in human HeLa cells assessed as accumulation of cells at S phase at 8.7 uM after 24 hrs by propidium iodide staining based flow cytometric analysis; type: functional
HeLa [22] = assay: Cell cycle arrest in human HeLa cells assessed as accumulation of cells at G2/M phase at 8.7 uM after 24 hrs by propidium iodide staining based flow cytometric analysis; type: functional
HeLa [23] = assay: Induction of cell cycle arrest in human HeLa cells assessed as accumulation of cells at G0/G1 phase after 24 hrs by propidium iodide staining based flow cytometric analysis; type: functional

COc1ccc(-n2nc(C)c3c2C=C2Oc4c(C(C)=O)c(O)c(C)c(O)c4[C@]2(C)C3=O)cc1
inhibition (MCF7 [1]): inactive | inhibition (MCF7 [2]): inactive

CC(=O)c1c(O)c(C)c(O)c2c1OC1=CC(=O)C(C(C)=O)C(=O)C12C (stereo in doubt; (+)-1) [listing 1 of 2 here]
IC50 (MCF7 [1]; mcf7): 10 to 75.7 µM | Activity (MCF7 [3]): 46% | Activity (MCF7 [4]): 22.4% | IC50 (HeLa [5]; hela): 10 to 23.7 µM | Activity (MCF7 [6]): 24.8% | Activity (MCF7 [7]): 50.6% | Activity (MCF7 [8]): 28.8% | Activity (MCF7 [9]): 23%

CC(=O)c1c(O)c(C)c(O)c2c1OC1=Cc3c(c(C)nn3-c3ccccc3)C(=O)C12C (racemic)
inhibition (MCF7 [1]): inactive | inhibition (MCF7 [2]): inactive

CC(=O)c1c(O)c(C)c(O)c2c1OC1=Cc3c(c(C)nn3-c3ccc(C)cc3)C(=O)[C@]12C
inhibition (MCF7 [1]): inactive | inhibition (MCF7 [2]): inactive

COc1ccc(-n2nc(C)c3c2C=C2Oc4c(C(C)=O)c(O)c(C)c(O)c4C2(C)C3=O)cc1 (racemic)
inhibition (MCF7 [1]): inactive | inhibition (MCF7 [2]): inactive

CC(=O)c1c(O)c(C)c(O)c2c1OC1=Cc3c(c(C)nn3-c3ccc(C)cc3)C(=O)C12C (racemic)
inhibition (MCF7 [1]): inactive | inhibition (MCF7 [2]): inactive

CC(=O)c1c(O)c(C)c(O)c2c1OC1=Cc3c(c(C)nn3C)C(=O)[C@]12C
IC50 (PC-3 [10]): > 10 µM | Activity (HeLa [11]): Active | IC50 (HeLa [12]): 2.7 µM | IC50 [13]: > 10 µM | Activity (HeLa [14]): 51 - 65% | IC50 (MCF7 [1]; Homo sapiens, MCF7, 48 h): > 10 µM | Activity (HeLa [15]): Active | Activity (HeLa [16]): inactive | IC50 (HeLa [5]; Homo sapiens, HeLa, 48 h): 1.2 µM | Activity (MCF7 [17]): inactive | IC50 [18]: > 10 µM | IC50 (MCF7 [2]): > 10 µM | IC50 (PC-3 [19]): > 10 µM | Activity (PC-3 [20]): inactive

CC(=O)c1c(O)c(C)c(O)c2c1OC1=CC(=O)C(C(C)=O)C(=O)C12C (stereo in doubt; (+)-1) [listing 2 of 2 here]
Activity (HeLa [21]): Active | Activity (HeLa [22]): Active

CC(=O)c1c(O)c(C)c(O)c2c1OC1=Cc3c(c(C)nn3-c3ccc(Cl)c(Cl)c3)C(=O)[C@]12C
inhibition (MCF7 [1]): inactive | inhibition (MCF7 [2]): inactive

CC(=O)c1c(O)c(C)c(O)c2c1OC1=Cc3c(c(C)nn3C)C(=O)C12C (racemic)
IC50 (PC-3 [10]): > 10 µM | Activity (HeLa [11]): Active | IC50 (HeLa [12]): 2.7 µM | IC50 [13]: > 10 µM | Activity (HeLa [14]): 51 - 65% | IC50 (MCF7 [1]; Homo sapiens, MCF7, 48 h): > 10 µM | Activity (HeLa [15]): Active | Activity (HeLa [16]): inactive | IC50 (HeLa [5]; Homo sapiens, HeLa, 48 h): 1.1 µM | Activity (MCF7 [17]): inactive | IC50 [18]: > 10 µM | Activity (HeLa [23]): Dose-dependent effect | IC50 (MCF7 [2]): > 10 µM | IC50 (PC-3 [19]): > 10 µM | Activity (PC-3 [20]): inactive

CC(=O)c1c(O)c(C)c(O)c2c1OC1=CC(=O)C(C(C)=O)C(=O)C12C (stereo in doubt; (-)-1) [listing 1 of 2 here]
Activity (HeLa [21]): Active | Activity (HeLa [22]): Active

CC(=O)c1c(O)c(C)c(O)c2c1OC1=CC(=O)C(C(C)=O)C(=O)C12C (stereo in doubt; (-)-1) [listing 2 of 2 here]
IC50 (PC-3 [10]): > 10 µM | IC50 (HeLa [12]): > 10 µM | IC50 [13]: > 10 µM | IC50 (MCF7 [1]; Homo sapiens, MCF7, 48 h): > 10 µM | Activity (MCF7 [3]): 46.95% | Activity (MCF7 [4]): 20.6% | IC50 (HeLa [5]; Homo sapiens, HeLa, 48 h): > 10 µM | Activity (MCF7 [6]): 24.95% | IC50 [18]: > 10 µM | Activity (MCF7 [7]): 52.35% | Activity (MCF7 [8]): 28.25% | Activity (MCF7 [9]): 22.9% | IC50 (MCF7 [2]): > 10 µM | IC50 (PC-3 [19]): > 10 µM

CC(=O)c1c(O)c(C)c(O)c2c1OC1=Cc3c(c(C)nn3-c3ccc(Cl)c(Cl)c3)C(=O)C12C (racemic)
inhibition (MCF7 [1]): inactive | inhibition (MCF7 [2]): inactive

CC(=O)c1c(O)c(C)c(O)c2c1OC1=Cc3c(c(C)nn3-c3ccc(F)cc3)C(=O)C12C (racemic)
inhibition (MCF7 [1]): inactive | inhibition (MCF7 [2]): inactive

CC(=O)c1c(O)c(C)c(O)c2c1OC1=Cc3c(c(C)nn3-c3ccccc3)C(=O)[C@]12C
inhibition (MCF7 [1]): inactive | inhibition (MCF7 [2]): inactive

CC(=O)c1c(O)c(C)c(O)c2c1OC1=Cc3c(c(C)nn3-c3ccc(F)cc3)C(=O)[C@]12C
inhibition (MCF7 [1]): inactive | inhibition (MCF7 [2]): inactive

Reference: ChEMBL document CHEMBL4334455, “Synthesis of Usnic Acid Derivatives and Evaluation of Their Antiproliferative Activity against Cancer Cells” (J Nat Prod, 2019)
